{"source": "paper PMC11185543", "about": "(bioRxiv, 2024)", "key": {"NOD mice [1]": {"system": "NOD mice", "experiment": "Insulitis score in prediabetic NOD mice after two weeks of treatment", "assay_type": "in vivo", "details": "0.25 or 2.5 mg/kg intraperitoneal for 2 weeks", "outline": "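Female NOD mice, 6 weeks old, received vehicle (5% DMSO, 2% Tween 80, 20% PEG400, saline) or test compound by intraperitoneal injection for two weeks. Pancreata were fixed in 4% paraformaldehyde, paraffin-embedded and sectioned. Islet infiltration was scored 1–4: none, <50% circumference, >50% circumference, intra-islet. N=4–5 mice per group; mean ±SEM; ANOVA.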"}, "NOD mice [2]": {"system": "NOD mice", "experiment": "β cell mass in NOD mice after two weeks of treatment", "assay_type": "in vivo", "details": "0.25 or 2.5 mg/kg intraperitoneal for 2 weeks", "outline": "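Female NOD mice, 6 weeks old, were given test compound or vehicle (5% DMSO, 2% Tween 80, 20% PEG400, saline) intraperitoneally for two weeks. Pancreata were fixed in 4% paraformaldehyde, paraffin-embedded, sectioned and stained for insulin. β cell mass was derived from insulin+ area relative to whole pancreas area. N=4–5 mice per group; mean ±SEM; ANOVA.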"}, "human islets": {"system": "human islets", "experiment": "Polyribosome profiling of human islets treated with proinflammatory cytokines", "assay_type": "cell-based", "details": "50 nM with IFN-γ + IL-1β", "outline": "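Human islets were pretreated 1 h with vehicle or test compound (50 nM), then exposed 18–24 h to 1000 IU/mL IFN-γ + 50 IU/mL IL-1β. Translation was halted with 50 μg/mL cycloheximide for 10 min, and lysates were made in buffer pH 7.5 with 10 mM MgCl2. Lysates were run on a 50–10% sucrose gradient (40,000 rpm, 2 h, 4°C) and fractionated with A254 monitoring. Fraction RNA was quantified by qRT-PCR relative to input.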"}, "PD-L1": {"system": "PD-L1", "assay_type": "cell-based, human", "details": "10 μM concurrent with cytokines 18–24 h, GOLM1 siRNA, EndoC-βH1 cells", "outline": "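EndoC-βH1 cells (low-glucose DMEM, 2% BSA, nicotinamide, β-mercaptoethanol, matrigel-fibronectin coating) had 1 h pretreatment with DMSO or test compound (50 nM). They were then co-treated 18–24 h with 1000 IU/mL IFN-γ + 50 IU/mL IL-1β. For knockdown, Accell GOLM1 siRNA was used and protein was taken 72–96 h later. Proteasome blockade was 10 μM MG132 with cytokines 18–24 h, starting 72 h post-knockdown. Immunoblot; N=3 biological replicates; ANOVA.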"}, "p-GCN2": {"system": "p-GCN2", "experiment": "Immunoblot for p-GCN2 in mouse embryonic fibroblasts", "assay_type": "cell-based", "details": "6 h, MEFs", "outline": "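MEFs grown in DMEM with 10% FBS were exposed to test compound (1 μM or 100 nM) or DMSO for 6 h. Protein lysates were collected and immunoblotted.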"}}, "note": "Where a SMILES comes first, the peptide text is derived from it. The star is where a group is joined. Cbz = O=C(OCc1ccccc1)*", "data": [{"smiles": "O=C(COc1ccc(Cl)cc1)NC1CCC(NC(=O)COc2ccc(Cl)cc2)CC1", "note": "(stereo not drawn) [ISRIB]", "values": [{"measurement": "insulitis", "setting": "NOD mice [1]", "result": "significant reduction in insulitis"}, {"measurement": "β cell mass", "setting": "NOD mice [2]", "result": "no effect on β cell mass"}, {"measurement": "RNA sedimenting with polysomes (translation initiation blockade)", "setting": "human islets", "result": "recovery of the RNA sedimenting with polysomes"}]}, {"smiles": "CC(C)C[C@@H](C=O)NC(=O)[C@H](CC(C)C)NC(=O)[C@H](CC(C)C)NC(=O)OCc1ccccc1", "note": "[MG132] (Cbz-Leu-Leu-Leu-aldehyde)", "values": [{"measurement": "attenuation of PD-L1 levels upon GOLM1 knockdown", "setting": "PD-L1", "result": "partially reversed"}]}, {"smiles": "O=C(CC1NCCCC1O)Cn1cnc2cc(Br)c(Cl)cc2c1=O", "note": "(stereo not drawn) [halofuginone]", "values": [{"measurement": "effect on p-GCN2", "setting": "p-GCN2; 100 nM", "result": "robustly induces p-GCN2"}]}, {"smiles": "C/C=C(/C)C(=O)O[C@H]1C(C)=C2[C@H]([C@@H]1OC(=O)CCCCCCC)[C@@](C)(OC(C)=O)C[C@H](OC(=O)CCC)[C@@]1(O)[C@H]2OC(=O)[C@@]1(C)O", "note": "[thapsigargin]", "values": [{"measurement": "effect on p-GCN2", "setting": "p-GCN2; 1 μM", "result": "suppresses it"}]}]}
